Results on nine compounds are retold here after ChEMBL document CHEMBL3132745, “Synthesis and Antimicrobial Activities of His(2-aryl)-Arg and Trp-His(2-aryl) Classes of Dipeptidomimetics” (Medchemcomm, 2014).

One data set relates to LLC-PK1. The experiment in a line: Cytotoxicity against pig LLC-PK1 cells assessed as cell viability after 48 hrs by neutral red uptake assay. The conditions noted are these: llc-pk1, 48 h. Format: cell-based, Sus scrofa. The essentials:
(§1)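 Neutral red uptake assay on human cancer lines (SK-MEL, KB, BT-549, SK-OV-3) and noncancerous mammalian cells (VERO, LLC-PK1). Highest tested concentration was 10 µg/mL.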

For the next data set, the system named is Vero. In words: Cytotoxicity against african green monkey Vero cells assessed as cell viability after 48 hrs by neutral red uptake assay. Particulars: chlorocebus sabaeus. Format: cell-based. The essentials: as §1
A further data set relates to SK-OV-3. In words: Cytotoxicity against human SKOV3 cells assessed as cell viability after 48 hrs by neutral red uptake assay. Format: cell-based. Particulars: sk-ov-3, 48 h. The essentials:
as §1

In another data set the test system is KB. The experiment in a line: Cytotoxicity against human KB cells assessed as cell viability after 48 hrs by neutral red uptake assay. Format: cell-based. The essentials:
as §1

The next data set deals with BT-549. In words: Cytotoxicity against human BT549 cells assessed as cell viability after 48 hrs by neutral red uptake assay. It is filed as cell-based. Particulars: bt-549, 48 h. The essentials: as §1
A further data set concerns SK-MEL. The experiment in a line: Cytotoxicity against human SK-MEL cells assessed as cell viability after 48 hrs by neutral red uptake assay. It is filed as cell-based. The essentials: as §1
For another data set, the system named is Escherichia coli. The experiment in a line: Antibacterial activity against Escherichia coli ATCC 35218 assessed as growth inhibition after 16-20 hrs by CLSI method. Format: functional, organism-based.
The next data set relates to Aspergillus fumigatus. The experiment in a line: Antifungal activity against Aspergillus fumigatus assessed as growth inhibition. It is filed as functional, organism-based.
The test system of the next data set is Pichia kudriavzevii. The experiment in a line: Antifungal activity against Candida krusei assessed as growth inhibition. It is filed as functional, organism-based.
The subject of another data set is Nakaseomyces glabratus. The experiment in a line: Antifungal activity against Candida glabrata assessed as growth inhibition. It is filed as functional, organism-based.
The next data set relates to Candida albicans. In words: Antifungal activity against Candida albicans assessed as growth inhibition. Format: functional, organism-based.
The test system of a further data set is Cryptococcus neoformans. The experiment in a line: Antifungal activity against Cryptococcus neoformans ATCC 90113 assessed as growth inhibition after 70-74 hrs by CLSI method. It is filed as functional, organism-based.
Where [1] appears, read: Cryptococcus neoformans, ATCC 90113, read-out: IC50.

One may read the IC50 as the concentration at which inhibition is half-maximal.

Values after ≈ are worked out from the molar mass of the structure shown. Active and inactive are the calls of the source. No rule for the calls is given here. Residues, ends and D or L forms follow the SMILES beside them. *: point of attachment. Boc = CC(C)(C)OC(=O)*; NHBn = c1ccc(CN*)cc1

Consider `CC(C)(C)OC(=O)N[C@@H](Cc1c[nH]c2ccccc12)C(=O)N[C@@H](Cc1c[nH]c(-c2ccccc2)n1)C(=O)NCc1ccccc1`, for which the Activity in the data set with LLC-PK1, in the data set with Vero, with SK-OV-3, with KB, with BT-549 and in the data set on SK-MEL was more than 10 µg/mL each time. Besides, the “growth inhibition (GI)” value in the data set on Escherichia coli, with Aspergillus fumigatus, in the data set with Pichia kudriavzevii, in the data set with Nakaseomyces glabratus and in the data set with Candida albicans was “inactive” in each case. In addition, the concentration for half-maximal inhibition (IC50) entry in the data set on Cryptococcus neoformans is “Not Active”. For the same compound, the MFC result in the data set with Cryptococcus neoformans was “inactive”. Further, the MIC result in the data set with Cryptococcus neoformans is “inactive”.

With `N[C@@H](Cc1c[nH]c2ccccc12)C(=O)N[C@@H](Cc1c[nH]c(-c2cccc3ccccc23)n1)C(=O)NCc1ccccc1`, the Activity in the data set on LLC-PK1, in the data set on Vero, in the data set with SK-OV-3, in the data set with KB, in the data set with BT-549 and in the data set with SK-MEL was more than 10 µg/mL throughout. Further, the “growth inhibition (GI)” value in the data set on Escherichia coli, in the data set with Aspergillus fumigatus, in the data set on Pichia kudriavzevii, with Nakaseomyces glabratus and in the data set with Candida albicans was “inactive” each time. Also, the half-maximal inhibitory concentration (IC50) entry in the data set on Cryptococcus neoformans is “Not Active”. Further, the MFC result in the data set on Cryptococcus neoformans is “inactive”. In addition, in the data set with Cryptococcus neoformans, the MIC entry was “inactive”.

In the case of `COC(=O)[C@H](Cc1c[nH]c(-c2cccc3ccccc23)n1)NC(=O)[C@@H](N)Cc1c[nH]c2ccccc12`, the Activity in the data set on LLC-PK1, with Vero, with SK-OV-3, in the data set on KB, in the data set with BT-549 and with SK-MEL was more than 10 µg/mL each time. Also, the “growth inhibition (GI)” value in the data set on Escherichia coli, with Aspergillus fumigatus, in the data set on Pichia kudriavzevii, with Nakaseomyces glabratus and with Candida albicans was “inactive” throughout. For the same compound, the MFC result with Cryptococcus neoformans is “inactive”. Besides, the MIC result in the data set with Cryptococcus neoformans is “inactive”. For the same compound, the IC50 in the data set with Cryptococcus neoformans (setting [1]) worked out at 17.3 µg/mL (≈ 35.9 µM).

As to `CC(C)(C)OC(=O)N[C@@H](Cc1c[nH]c2ccccc12)C(=O)N[C@@H](Cc1c[nH]c(-c2cccc3ccccc23)n1)C(=O)NCc1ccccc1`, the Activity in the data set with LLC-PK1, with Vero, with SK-OV-3, with KB, in the data set on BT-549 and with SK-MEL was more than 10 µg/mL in each case. In addition, the “growth inhibition (GI)” value in the data set with Escherichia coli, in the data set on Aspergillus fumigatus, in the data set with Pichia kudriavzevii, with Nakaseomyces glabratus and in the data set on Candida albicans was “inactive” each time. For the same compound, in the data set on Cryptococcus neoformans, the IC50 result was “Not Active”. Moreover, the MFC result in the data set on Cryptococcus neoformans is “inactive”. The MIC result in the data set with Cryptococcus neoformans was “inactive”.

For the compound `COC(=O)[C@H](CCCNC(=N)N)NC(=O)[C@H](Cc1c[nH]c(-c2ccc(OC)cc2)n1)NC(=O)OC(C)(C)C`, the Activity in the data set on LLC-PK1, in the data set on Vero, with SK-OV-3, in the data set on KB, in the data set with BT-549 and in the data set with SK-MEL was more than 10 µg/mL throughout. Moreover, the “growth inhibition (GI)” value in the data set on Escherichia coli, in the data set on Aspergillus fumigatus, in the data set on Pichia kudriavzevii, with Nakaseomyces glabratus and in the data set with Candida albicans was “inactive” throughout. For the same compound, the IC50 entry in the data set with Cryptococcus neoformans is given as “Not Active”. Also, the MFC entry with Cryptococcus neoformans is “inactive”. Moreover, the MIC entry in the data set with Cryptococcus neoformans was “inactive”.

In the case of `COC(=O)[C@H](CCCNC(=N)N)NC(=O)[C@H](Cc1c[nH]c(-c2ccccc2)n1)NC(=O)OC(C)(C)C`, the Activity in the data set with LLC-PK1, in the data set on Vero, with SK-OV-3, in the data set on KB, in the data set on BT-549 and with SK-MEL was more than 10 µg/mL throughout. In addition, the “growth inhibition (GI)” value with Escherichia coli, in the data set with Aspergillus fumigatus, with Pichia kudriavzevii, in the data set on Nakaseomyces glabratus and in the data set with Candida albicans was “inactive” each time. In the data set on Cryptococcus neoformans, the MFC result is “inactive”. In addition, in the data set on Cryptococcus neoformans, the MIC entry is “inactive”. In addition, the IC50 in the data set with Cryptococcus neoformans (setting [1]) stood at 16.6 µg/mL (≈ 33.1 µM).

In the case of `Cc1ccc(-c2nc(C[C@H](NC(=O)[C@H](Cc3c[nH]c4ccccc34)NC(=O)OC(C)(C)C)C(=O)NCc3ccccc3)c[nH]2)cc1`, the Activity with LLC-PK1, in the data set with Vero, with SK-OV-3, in the data set with KB, with BT-549 and with SK-MEL was more than 10 µg/mL in each case. Besides, the “growth inhibition (GI)” value with Escherichia coli, in the data set on Aspergillus fumigatus, in the data set with Pichia kudriavzevii, in the data set on Nakaseomyces glabratus and in the data set on Candida albicans was “inactive” throughout. Further, the IC50 result in the data set with Cryptococcus neoformans is “Not Active”. In addition, the MFC entry with Cryptococcus neoformans is “inactive”. For the same compound, the MIC result with Cryptococcus neoformans was “inactive”.

Regarding `N=C(N)NCCC[C@H](NC(=O)[C@@H](N)Cc1c[nH]cn1)C(=O)NCc1ccccc1` (H-His-Arg-NHBn), the Activity with LLC-PK1, with Vero, in the data set with SK-OV-3, in the data set on KB, in the data set on BT-549 and in the data set with SK-MEL was more than 10 µg/mL throughout. The “growth inhibition (GI)” value in the data set with Escherichia coli, with Aspergillus fumigatus, in the data set with Pichia kudriavzevii, with Nakaseomyces glabratus and in the data set on Candida albicans was “inactive” each time. Moreover, the IC50 entry in the data set on Cryptococcus neoformans is reported as “Not Active”. In addition, the MFC result with Cryptococcus neoformans is “inactive”. Besides, the MIC result in the data set on Cryptococcus neoformans was “inactive”.

For the compound `CC(C)(C)OC(=O)N[C@@H](Cc1c[nH]cn1)C(=O)N[C@@H](CCCNC(=N)N)C(=O)NCc1ccccc1` (Boc-His-Arg-NHBn), the Activity in the data set on LLC-PK1, in the data set with Vero, in the data set on SK-OV-3, in the data set on KB, in the data set with BT-549 and in the data set with SK-MEL was more than 10 µg/mL in each case. Besides, the “growth inhibition (GI)” value with Escherichia coli, in the data set on Aspergillus fumigatus, in the data set with Pichia kudriavzevii, with Nakaseomyces glabratus and with Candida albicans was “inactive” throughout. Besides, the IC50 result in the data set on Cryptococcus neoformans is recorded as “Not Active”. Moreover, the MFC entry in the data set on Cryptococcus neoformans was “inactive”. Further, the MIC entry in the data set with Cryptococcus neoformans is “inactive”.
